Screening results as filed in PubChem BioAssay.
Shown are actives, neighbours in structure and some others; about 5.1% of the full set was active somewhere.
STAT3 act-1 = IL-6 driven STAT3 reporter potentiators, primary screen, U3A cells, luciferase, luminescence, MLSCN library; IL-6 STAT3-luciferase reporter; 100% = signal with IL-6 EC80 alone; activation (% of control), % at 5.6 µM; 190,000 tested, 0.91% active; AID 871, 2007;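 active = activation above the screen-wide mean of compound activation plus 3 SD, cut at about 130% in these data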;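 note: 0% = background luminescence of wells with medium and substrate only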
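System – human U3A cells carrying STAT3-luciferase construct · Probe or stimulus – Interleukin-6, 33 ng/mL · Schedule – compound 1 h, then IL-6 6 h at 37 °C · Signal – luminescence from STAT3-driven luciferase reporter · Evaluation – percent of IL-6-only median luminescence · Benchmarks – IL-6-only high control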
STAT3 inh = IL-6 driven STAT3 reporter inhibitors, primary screen, U3A cells, luciferase, luminescence, MLSCN library; 190,000 tested, 0.89% active; IL-6 STAT3-luciferase reporter; host cell line lacks STAT1; inhibition, % at 5.5 µM; AID 862, 2007;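 active = inhibition above the mean inhibition across all screened compounds plus 3 SD, cut at about 44% in these data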;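 note: 0% = DMSO only wells and 100% = 100 µM nifuroxazide control wells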
NF-kB expr up = activators of NF-kB expression in neurons, primary screen, cell-based, HTS; human neuronal cells, NF-kB reporter expression; active compounds read high; fold change at 12.5 µM; 190,000 tested, 1.6% active; AID 1239, 2008; in the data active = fold change above about 3.3
APP 5'UTR act = activators of APP 5'UTR luciferase reporter, primary screen, SH-SY5Y cells. SH-SY5Y APP 5'UTR luciferase reporter, luminescence; zero percent = DMSO vehicle wells. activation, % at 2 µM. 190,000 tested, 1% active. AID 1276, 2008;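 active = activation above a set limit, based on mean plus 3 SD of controls, cut at about 140% in these data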
STAT1 inh = STAT1 signaling inhibitors, primary screen, cell-based, HTS, luciferase reporter; NIH 3T3 STAT1-luciferase reporter, IFN-gamma, luminescence; inhibition, % at 5.5 µM; 200,000 tested, 0.35% active; AID 920, 2007;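 active = inhibition above a set limit, the mean inhibition across all tested compounds plus 3 SD, cut at about 34% in these data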;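 note: 0% = IFN-gamma with DMSO and 100% = IFN-gamma with 300 µM nifuroxazide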
STAT1 act-1 = STAT1 signaling activators, primary screen, cell-based, HTS, luciferase reporter; NIH 3T3 STAT1-luciferase reporter, IFN-gamma, luminescence; 100% = IFN-gamma alone, no compound; activation (% of control), % at 5.5 µM; 200,000 tested, 2.6% active; AID 932, 2007;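 active = activation above the screen-wide mean activation plus 3 SD, cut at about 130% in these data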;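 note: raw ratio to IFN-gamma control signal so 100% means no change and 0% no light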
STAT3 act-2 = STAT3 reporter potentiators, retest of hits, confirmation, U3A cells, luciferase, luminescence | shares compounds with STAT3 act-1 | IL-6 potentiation; U3A cells lack STAT1; 100 means same as IL-6 alone | 1,200 tested, 64% active | AID 1267, 2008 | potentiation (% of control), % at 5.7 µM;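 active = percent activation of the STAT3 luciferase reporter above a set limit taken from the earlier primary screen, cut at about 130% in these data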;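 note: 0% = background signal of medium plus substrate and 100% = median of IL-6 with DMSO wells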
NFkB act STAT3ct = NF-kB reporter activators in human cells, counter-screen for STAT3 activator project. shares compounds with STAT3 act-1. 1,200 tested, 11% active. NF-kappaB reporter activation. AID 1309, 2008. activation (% of control), % at 5.7 µM; in the data active = activation above about 120%;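 note: reporter induced by TNF-alpha stimulation; 100% = median of stimulated DMSO wells and 0% = no signal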
STAT1 act-2 = STAT1 reporter activators, IFN-gamma induced, counter-screen for STAT3 activator project, cell-based, NIH 3T3, luciferase luminescence; NIH 3T3 STAT1-luciferase reporter; activation (% of control), % at 5.7 µM; AID 1318, 2008; 1,200 tested, 13% active; shares compounds with STAT3 act-1;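 active = activation above the solvent-only control well mean plus 3 SD, set per screening run, cut at about 120% in these data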;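 note: 100% = IFN-gamma with DMSO median signal so 100% means no change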
* hit, by the source's call; . = no result given.

SMILES	STAT3 act-1	STAT3 inh	NF-kB expr up	APP 5'UTR act	STAT1 inh	STAT1 act-1	STAT3 act-2	NFkB act STAT3ct	STAT1 act-2
Cc1nc(NC(=S)NC(=O)c2cccs2)ccc1Br	148.1*	-48.6	2.25	67.7	-1.4	101.3	173.2*	109.9	114.3
O=C(NCCSc1c[nH]c2ccccc12)c1ccco1	139.9*	-42.3	1.73	-1.4	-9.7	108.7	121.2	110.1	133.3*
O=C(Nc1ccc2c(c1)OCCO2)C1CCC1	99.3	4.5	1.3	16.3	-3.9	103.6	.	.	.
O=C(COC(=O)/C=C/c1ccc(OC(F)F)cc1)NCc1cccs1	93.1	12.7	1.03	15.8	10.8	90.2	.	.	.
O=C(NNC1=C(C(=O)C(F)(F)F)CCC1)c1ccccc1O	176.5*	-79.8	1.5	-17.0	3.5	96.7	148.2*	100.7	101.7
N#Cc1ccsc1NC(=O)CSc1ncnc2ccccc12	147.5*	-50.4	1.39	-2.4	16.7	84.8	144.1*	98.9	78.5
CCOC(=O)c1sc(Nc2nc3c(F)cccc3s2)cc1C	144.8*	-53.0	1.39	89.7	0.6	99.5	150.0*	133.7*	103.5
C=CCn1c(SCC)nc2sc3c(c2c1=O)CCc1ccccc1-3	136.7*	-32.3	1.17	-9.1	-1.4	101.3	113.3	103.9	99.8
COc1cccc(/C=N/N=C(\N)c2nonc2N)c1O	85.0	21.3	1.92	30.4	-28.2	123.9	.	.	.
c1ccc(-c2cc3ccccc3nc2N2CCCC2)cc1	136.4*	-38.0	1.02	3.2	19.0	82.9	95.3	102.9	97.5
O=C(CCCOc1ccc(Cl)cc1)N1CCCCC1	99.1	2.3	1.8	10.1	-10.5	103.1	.	.	.
Clc1ccccc1-c1nnc2sc(-c3ccc4c(c3)OCO4)nn12	106.1	-2.9	1.25	22.1	-2.0	101.8	.	.	.
CN(C)S(=O)(=O)c1ccc(C(=O)Oc2cc(=O)[nH]c3ccccc23)cc1	154.2*	-61.4	1.03	-10.4	-3.8	103.4	123.8	100.5	97.8
c1ccc(-c2nc(CSc3nnc(-c4cccs4)o3)cs2)cc1	160.8*	-67.4	1.08	11.4	-6.5	105.9	167.7*	112.3	121.2*
CN(Cc1cc(=O)[nH]c2ccccc12)C(=O)c1ccccc1	136.2*	-35.6	1.34	31.5	-4.8	104.4	120.7	103.6	111.0
CCS(=O)(=O)N1CCN(Cc2c[nH]c3ccccc23)CC1	141.5*	-40.0	0.93	5.6	19.2	81.7	141.7*	100.1	88.7
CC(C)C(=O)N1CCN(c2ccccc2NC(=O)c2ccc(C#N)cc2F)CC1	136.7*	-42.4	0.84	24.6	-4.9	103.4	138.5*	119.0	110.8
CSc1ccc(CNc2ccccc2)cc1	109.2	-0.4	1.36	13.2	-13.1	111.8	.	.	.
COCCCNC(=O)CSc1nc2ccccc2c(=O)n1Cc1ccc2c(c1)OCO2	101.2	3.7	1.05	6.7	6.5	95.4	.	.	.
CCOc1ccc(C(C)=O)cc1CSC(=N)N	91.5	15.5	.	-18.7	20.4	81.6	.	.	.
Cc1onc(-c2ccccc2)c1C(=O)Nc1nnc(N(C)Cc2ccccc2)s1	97.0	8.5	1.13	-13.6	-6.5	105.9	.	.	.
Cc1ccc2nc(C(=O)O)c(C(=O)O)nc2c1	101.8	-1.9	0.94	1.6	-1.0	101.0	.	.	.
